Experimental data reported in ChEMBL document CHEMBL5608187, “Discovery of pyridoquinoxaline-based new P-gp inhibitors as coadjutant against Multi Drug Resistance in cancer” (Eur J Med Chem, 2024).
Active and inactive are the calls of the source. The rule behind the calls is not given here.

Key:
[1] = Cytotoxicity against human HGC-27 cells assessed as inhibition of cell growth at 4 uM incubated for 72 hrs by SiR-DNA/CellTox Green Dye based fluorescence analysis relative to control; assay type: toxicity
Outline: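 Single-agent control at 4 µM, no anticancer drug. 500 cells/well with SiR-DNA and CellTox Green; imaged at addition and 72 h. Live count = total nuclei minus dead cells, expressed as percent growth. Three technical replicates.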

A498 = test: Coadjutant activity against multidrug resistance in human A498 cells assessed as potentiation of etoposide-induced cell growth inhibition at 4 uM incubated for 72 hrs in presence of 0.04 to 40 uM etoposide by SiR-DNA/CellTox Green Dye based fluorescence analysis; assay type: functional
Outline: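 Growth by live-cell imaging: 500 cells/well plated with SiR-DNA and CellTox Green dye; serial dilutions in phenol-red-free complete medium added next day. Imaged at addition and at 72 h. Live cells = SiR-DNA nuclei minus CellTox-positive dead cells; percentage growth calculated. Three technical replicates; two-tailed t-test. Inhibitor paired with anticancer drug at fixed or scaled levels.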

O=C(Nc1ccccc1)c1ccccc1OCc1nc2cc3cccnc3cc2nc1COc1ccccc1C(=O)Nc1ccccc1
inhibition at 72 h, 4 µM [1]: 40%
Activity (A498): Active
